{
  "source": "paper PMC7495461",
  "about": "(ACS Omega, 2020)",
  "key": {"MARK4": {"molecular_target": "T1, MARK4 (Homo sapiens, UniProt Q96L34)", "T1 sequence (Q96L34 1-752)": "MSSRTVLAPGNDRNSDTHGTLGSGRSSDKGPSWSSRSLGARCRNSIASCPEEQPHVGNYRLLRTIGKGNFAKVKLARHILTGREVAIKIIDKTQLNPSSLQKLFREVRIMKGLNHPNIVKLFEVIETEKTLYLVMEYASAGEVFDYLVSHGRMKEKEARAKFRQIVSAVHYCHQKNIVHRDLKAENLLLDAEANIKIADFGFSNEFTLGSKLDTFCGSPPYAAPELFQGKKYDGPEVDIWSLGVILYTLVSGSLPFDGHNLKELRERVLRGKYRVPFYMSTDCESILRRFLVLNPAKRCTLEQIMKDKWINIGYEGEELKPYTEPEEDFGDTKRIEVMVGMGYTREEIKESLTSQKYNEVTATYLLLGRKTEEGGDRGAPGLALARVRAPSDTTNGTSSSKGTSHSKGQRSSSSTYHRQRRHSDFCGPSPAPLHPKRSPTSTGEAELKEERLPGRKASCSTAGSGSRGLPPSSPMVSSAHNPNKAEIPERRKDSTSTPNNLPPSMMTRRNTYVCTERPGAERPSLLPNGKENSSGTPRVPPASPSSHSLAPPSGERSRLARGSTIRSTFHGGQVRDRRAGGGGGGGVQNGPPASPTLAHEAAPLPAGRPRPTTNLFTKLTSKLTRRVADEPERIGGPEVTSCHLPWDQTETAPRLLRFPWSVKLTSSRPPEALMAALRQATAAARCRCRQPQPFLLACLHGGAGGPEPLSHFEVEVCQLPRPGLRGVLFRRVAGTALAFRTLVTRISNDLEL", "assay": "MARK4 enzyme inhibition assay", "format": "biochemical"}, "HepG2 cells [1]": {"test_system": "HepG2 cells", "assay": "MTT cell viability assay", "format": "cell-based", "details": "Homo sapiens, HepG2, 48 h, read-out: HepG2 IC50", "in_short": "(§1)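 MCF-7 or HepG2 cells were seeded at 8000–9000 cells/well. After 10 h they were exposed to test compound (0.1–80 μM) for 48 h at 37 °C in a humidified CO2 incubator. Medium was replaced with MTT (from a 5 mg/mL PBS pH 7.4 stock) in DMEM for 4–5 h. Formazan was dissolved in DMSO and absorbance read at 570/590 nm. Percent viability was used to derive IC50, with mean ± SD of n = 3 and paclitaxel as positive control.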"}, "MCF-7 cells [2]": {"test_system": "MCF-7 cells", "assay": "MTT cell viability assay", "format": "cell-based", "details": "Homo sapiens, MCF7, 48 h, read-out: MCF-7 IC50", "in_short": "as §1"}, "HepG2 cells [3]": {"test_system": "HepG2 cells", "assay": "Apoptosis assay", "format": "cell-based, human", "details": "IC50 dose, 10 h, Annexin-V/PI", "in_short": "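HepG2 cells were seeded at 2.5 × 10^5 cells/well in six-well plates and grown to 80% confluency. They were treated for 10 h at 37 °C, with media-only controls. Cells were trypsinized, washed three times with PBS and stained with FITC-Annexin-V and PI in Annexin binding buffer. About 10,000 events per sample were acquired by flow cytometry. Measurements were duplicate ± SD, with unpaired t-test against vehicle control.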"}, "MCF-7 cells [4]": {"test_system": "MCF-7 cells", "assay": "Estimation of ROS production", "format": "cell-based, human", "details": "MCF-7, IC50 dose, 5–6 h, vs vehicle control", "in_short": "(§2)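 MCF-7 or HepG2 cells were plated at 2.5 × 10^5 cells/well, treated next day for 5–6 h, with H2O2 as positive control. They were loaded with 10 μM DCFDA for 30 min at 37 °C in the dark, then trypsinized and pelleted. DCF fluorescence was read by spectrofluorimeter (ex 485, em 500–550 nm). Measurements were triplicate, with unpaired t-test against vehicle control.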"}, "HepG2 cells [5]": {"test_system": "HepG2 cells", "assay": "Estimation of ROS production", "format": "cell-based, human", "details": "HepG2, IC50 dose, 5–6 h, vs vehicle control", "in_short": "as §2"}, "HEK293 cells": {"test_system": "HEK293 cells", "assay": "MTT cell viability assay, noncancerous cells", "format": "cell-based, human", "details": "up to 100 μM, 48 h", "in_short": "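HEK293 cells were exposed to increasing test compound concentrations for 48 h. Viability was expressed as viable cells as a percentage of untreated control. Data are mean ± SD, n = 3.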"}},
  "data": [
    {"smiles": "Cc1ncc([N+](=O)[O-])n1C(=NO)c1ccc(Cl)cc1", "note": "[Compound 4f, N-[(4-Chlorophenyl)(2-methyl-5-nitro-1H-imidazol-1-yl)methylidene]hydroxylamine]", "values": [
      {"measurement": "IC50", "setting": "MARK4", "value": "> 20", "unit": "µM"},
      {"measurement": "IC50", "setting": "HepG2 cells [1]", "value": 24.8, "unit": "µM"},
      {"measurement": "IC50", "setting": "MCF-7 cells [2]", "value": 28.8, "unit": "µM"}
    ]},
    {"smiles": "Cc1ncc([N+](=O)[O-])n1C(=NO)c1ccc([N+](=O)[O-])cc1", "note": "[Compound 4g, N-[(2-Methyl-5-nitro-1H-imidazol-1-yl)(4-nitrophenyl)methylidene]hydroxylamine]", "values": [
      {"measurement": "IC50", "setting": "MARK4", "value": 16.2, "unit": "µM"},
      {"measurement": "IC50", "setting": "HepG2 cells [1]", "value": 25.3, "unit": "µM"},
      {"measurement": "IC50", "setting": "MCF-7 cells [2]", "value": 22.5, "unit": "µM"}
    ]},
    {"smiles": "CCOc1ccc(C(=NO)n2c([N+](=O)[O-])cnc2C)cc1", "note": "[Compound 4d, N-[(4-Ethoxyphenyl)(2-methyl-5-nitro-1H-imidazol-1-yl)methylidene]hydroxylamine]", "values": [
      {"measurement": "IC50", "setting": "MARK4", "value": "> 20", "unit": "µM"},
      {"measurement": "IC50", "setting": "HepG2 cells [1]", "value": 35.4, "unit": "µM"},
      {"measurement": "IC50", "setting": "MCF-7 cells [2]", "value": 33.3, "unit": "µM"}
    ]},
    {"smiles": "COc1ccc(C(=NO)n2c([N+](=O)[O-])cnc2C)cc1", "note": "[Compound 4b, N-[(4-Methoxyphenyl)(2-methyl-5-nitro-1H-imidazol-1-yl)methylidene]hydroxylamine]", "values": [
      {"measurement": "IC50", "setting": "MARK4", "value": "> 20", "unit": "µM"},
      {"measurement": "IC50", "setting": "HepG2 cells [1]", "value": 32.7, "unit": "µM"},
      {"measurement": "IC50", "setting": "MCF-7 cells [2]", "value": 34.4, "unit": "µM"}
    ]},
    {"smiles": "CCc1ccc(C(=NO)n2c([N+](=O)[O-])cnc2C)cc1", "note": "[Compound 4e, N-[(4-Ethylphenyl)(2-methyl-5-nitro-1H-imidazol-1-yl)methylidene]hydroxylamine]", "values": [
      {"measurement": "IC50", "setting": "MARK4", "value": 18.5, "unit": "µM"},
      {"measurement": "IC50", "setting": "HepG2 cells [1]", "value": 21.5, "unit": "µM"},
      {"measurement": "IC50", "setting": "MCF-7 cells [2]", "value": 23.3, "unit": "µM"}
    ]},
    {"smiles": "Cc1ncc([N+](=O)[O-])n1C(=NO)c1ccccc1", "note": "[Compound 4a, N-[(2-Methyl-5-nitro-1H-imidazol-1-yl)(phenyl)methylidene]hydroxylamine]", "values": [
      {"measurement": "IC50", "setting": "MARK4", "value": "> 20", "unit": "µM"},
      {"measurement": "IC50", "setting": "HepG2 cells [1]", "value": 38.5, "unit": "µM"},
      {"measurement": "IC50", "setting": "MCF-7 cells [2]", "value": 37.3, "unit": "µM"}
    ]},
    {"smiles": "Cc1ncc([N+](=O)[O-])n1C(=NO)c1ccccc1C(F)(F)F", "note": "[Compound 4h, N-{(2-Methyl-5-nitro-1H-imidazol-1-yl)[2-(trifluoromethyl)phenyl]methylidene}hydroxyl Amine]", "values": [
      {"measurement": "IC50", "setting": "MARK4", "value": 1.47, "unit": "µM"},
      {"measurement": "MARK4 inhibition at a single dose", "setting": "MARK4; single dose of 20 μM, initial screening", "value": "significant inhibition"},
      {"measurement": "IC50", "setting": "HepG2 cells [1]", "value": 5.99, "unit": "µM"},
      {"measurement": "apoptosis induced, % of HepG2 cells", "setting": "HepG2 cells [3]", "value": 20.8, "unit": "%"},
      {"measurement": "DCF fluorescence (level of ROS production)", "setting": "MCF-7 cells [4]", "value": "decreases"},
      {"measurement": "DCF fluorescence (level of ROS production)", "setting": "HepG2 cells [5]", "value": "decreases"},
      {"measurement": "IC50", "setting": "MCF-7 cells [2]", "value": 3.74, "unit": "µM"},
      {"measurement": "viability of noncancerous cells (HEK293)", "setting": "HEK293 cells", "value": "did not affect the viability"}
    ]},
    {"smiles": "Cc1ccc(C(=NO)n2c([N+](=O)[O-])cnc2C)cc1", "note": "[Compound 4c, N-[(2-Methyl-5-nitro-1H-imidazol-1-yl)(4-methylphenyl)methylidene]hydroxylamine]", "values": [
      {"measurement": "IC50", "setting": "MARK4", "value": "> 20", "unit": "µM"},
      {"measurement": "IC50", "setting": "HepG2 cells [1]", "value": 33.2, "unit": "µM"},
      {"measurement": "IC50", "setting": "MCF-7 cells [2]", "value": 32.5, "unit": "µM"}
    ]}
  ]
}
